Test results from ChEMBL document CHEMBL4330056, “Synthesis and Cytotoxic and Antiviral Profiling of Pyrrolo- and Furo-Fused 7-Deazapurine Ribonucleosides” (J Med Chem, 2018).
pEC50, pIC50: −log10 of the molar value. The source made the active and inactive calls. The rule behind the calls is not given here.

Assays:
HCT-116 = assay: Antiproliferative activity against human HCT116 cells after 3 days by MTS assay; type: functional, cell-based; conditions: HCT-116, 72 h
MRC5 = assay: Antiproliferative activity against human MRC5 cells after 3 days by MTS assay; conditions: MRC5, 72 h
CCRF-CEM [1] = assay: Induction of cell cycle arrest in human CCRF-CEM cells assessed as accumulation at G2/M phase at IC50 concentration after 24 hrs by propidium iodide-staining based flow cytometry (reference value: 19.22%); type: functional
CCRF-CEM [2] = assay: Induction of cell cycle arrest in human CCRF-CEM cells assessed as accumulation at subG1 phase at 5 times IC50 concentration after 24 hrs by propidium iodide-staining based flow cytometry (reference value: 3.45%); type: functional
HL-60 = assay: Antiproliferative activity against human HL60 cells after 72 hrs by XTT assay; type: functional, cell-based; conditions: HL-60, 72 h
U2OS = assay: Antiproliferative activity against human U2OS cells after 3 days by MTS assay; type: functional, cell-based; conditions: 72 h
K562 = assay: Antiproliferative activity against human K562 cells after 3 days by MTS assay; type: functional, cell-based; conditions: K562, 72 h
CCRF-CEM [3] = assay: Induction of cell cycle arrest in human CCRF-CEM cells assessed as accumulation at S phase at IC50 concentration after 24 hrs by propidium iodide-staining based flow cytometry (reference value: 41.08%); type: functional
[4] = Chemical stability of the compound assessed as compound remaining after 15 mins relative to control; type: physicochemical; conditions: read-out: Stability
CCRF-CEM [5] = assay: Induction of cell cycle arrest in human CCRF-CEM cells assessed as accumulation at S phase at 5 times IC50 concentration after 24 hrs by propidium iodide-staining based flow cytometry (reference value: 41.08%); type: functional
HepG2 = assay: Antiproliferative activity against human HepG2 cells after 72 hrs by XTT assay; type: functional, cell-based; conditions: HepG2, 72 h
[6] = Metabolic stability in human liver microsomes assessed as compound remaining at 5 umol/L after 15 mins relative to control; type: ADME, Microsome; conditions: read-out: Stability
Method in brief: (§1)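 Human microsomal fraction; percent compound remaining over time.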

[7] = Antiproliferative activity against human CEM-DNR-bulk cells after 3 days by MTS assay; conditions: 72 h
CCRF-CEM [8] = assay: Inhibition of mitosis in human CCRF-CEM cells assessed Ser10 H3 phosphorylation positive cells at 5 times IC50 concentration after 24 hrs by flow cytometry relative to total cell population (reference value: 1.36%); type: functional; set-up: scale not given: the % may be the effect or the level left
[9] = Cytotoxicity against human Hep2 cells assessed as reduction in cell viability after 3 days by CellTiter-Glo assay; type: cell-based; conditions: HEp-2 cells
[10] = Chemical stability of the compound assessed as compound remaining after 120 mins relative to control; type: physicochemical; conditions: read-out: Stability
[11] = Stability in human plasma assessed as compound remaining at 3.3 umol/L after 30 mins by RF-MS analysis relative to control; type: ADME, cell-free; conditions: read-out: Stability
[12] = Stability in human plasma assessed as compound remaining at 3.3 umol/L after 60 mins by RF-MS analysis relative to control; type: ADME, cell-free; conditions: read-out: Stability
[13] = Antiproliferative activity against human K562-TAX cells after 3 days by MTS assay; type: functional, cell-based; conditions: 72 h
A549 = assay: Antiproliferative activity against human A549 cells after 3 days by MTS assay; type: functional, cell-based; conditions: A549, 72 h
CCRF-CEM [14] = assay: Inhibition of RNA synthesis in human CCRF-CEM cells assessed as RNA synthesis level at IC50 concentration after 24 hrs by BrU incorporation assay (reference value: 49.89%); type: functional; set-up: scale not given: the % may be the effect or the level left
Adenosine kinase = Adenosine kinase (Homo sapiens, UniProt P55263); assay: Inhibition of recombinant human ADK using [3H]-adenosine as substrate after 20 mins by TLC scanner-based analysis relative to control
Adenosine kinase, sequence (P55263 whole entry): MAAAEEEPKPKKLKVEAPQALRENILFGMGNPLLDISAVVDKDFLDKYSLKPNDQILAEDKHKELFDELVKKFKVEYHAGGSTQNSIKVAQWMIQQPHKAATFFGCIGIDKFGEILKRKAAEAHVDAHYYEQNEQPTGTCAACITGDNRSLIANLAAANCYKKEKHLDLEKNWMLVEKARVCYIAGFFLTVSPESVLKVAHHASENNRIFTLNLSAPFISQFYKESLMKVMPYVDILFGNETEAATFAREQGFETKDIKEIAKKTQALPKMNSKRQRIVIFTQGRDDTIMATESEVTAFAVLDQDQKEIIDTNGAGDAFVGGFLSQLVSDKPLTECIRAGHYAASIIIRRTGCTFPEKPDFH
Method in brief: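 ADK inhibition: 50 μM adenosine substrate with 10 μM test compound and 97 ng enzyme, 20 min at 37 °C.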

Human alphaherpesvirus 1 = assay: Antiviral activity against human herpesvirus 1 HF infected in African green monkey Vero cells assessed as inhibited virus-induced cytopathic effect incubated for 3 days by XTT assay; type: functional, organism-based
Human orthopneumovirus = assay: Antiviral activity against Human respiratory syncytial virus A2 infected in Hep2 cells assessed as reduction in virus-induced cytopathic effect incubated for 4 days by CellTiter-Glo viability reagent based assay; type: functional, organism-based
CCRF-CEM [15] = assay: Induction of cell cycle arrest in human CCRF-CEM cells assessed as accumulation at G0/G1 phase at 5 times IC50 concentration after 24 hrs by propidium iodide-staining based flow cytometry (reference value: 39.70%); type: functional
[16] = Stability in human plasma assessed as compound remaining at 3.3 umol/L after 120 mins by RF-MS analysis relative to control; type: ADME, cell-free; conditions: read-out: Stability
[17] = Chemical stability of the compound assessed as compound remaining after 30 mins relative to control; type: physicochemical; conditions: read-out: Stability
Coxsackievirus B3 = assay: Antiviral activity against Human coxsackie B3 Nancy infected in human HeLa cells assessed as inhibited virus-induced cytopathic effect incubated for 2 days by XTT assay; type: functional, organism-based
CCRF-CEM [18] = assay: Induction of cell cycle arrest in human CCRF-CEM cells assessed as accumulation at G0/G1 phase at IC50 concentration after 24 hrs by propidium iodide-staining based flow cytometry (reference value: 39.70%); type: functional
CCRF-CEM [19] = assay: Inhibition of RNA synthesis in human CCRF-CEM cells assessed as RNA synthesis level at 5 times IC50 concentration after 24 hrs by BrU incorporation assay (reference value: 49.89%); type: functional; set-up: scale not given: the % may be the effect or the level left
[20] = Chemical stability of the compound assessed as compound remaining after 60 mins relative to control; type: physicochemical; conditions: read-out: Stability
dengue virus type 2 = assay: Antiviral activity against Dengue virus 2 Thailand/16681/84 infected in African green monkey Vero cells assessed as inhibition of virus replication incubated for 3 days by fluorescence microscopy; type: functional, organism-based
CCRF-CEM [21] = assay: Antiproliferative activity against human CCRF-CEM cells after 3 days by MTS assay; type: functional, cell-based; conditions: 72 h
BJ = assay: Antiproliferative activity against human BJ cells after 3 days by MTS assay; conditions: 72 h
[22] = Effective permeability of the compound at 20 umol/L by PAMPA; type: ADME; conditions: 20 µM
Hepatitis C virus [23] = assay: Antiviral activity against Hepatitis C virus genotype 1b infected in human Huh-luc replicon cells after 3 days by luciferase assay; type: functional, organism-based, Hepacivirus hominis; conditions: subtype 1b, 72 h
[24] = Protein binding in human plasma; type: ADME, cell-free; conditions: read-out: PPB (converted)
CCRF-CEM [25] = assay: Inhibition of DNA synthesis in human CCRF-CEM cells assessed as DNA synthesis level at IC50 concentration after 24 hrs by BrdU incorporation assay (reference value: 43.39%); type: functional; set-up: scale not given: the % may be the effect or the level left
CCRF-CEM [26] = assay: Inhibition of mitosis in human CCRF-CEM cells assessed Ser10 H3 phosphorylation positive cells at IC50 concentration after 24 hrs by flow cytometry relative to total cell population (reference value: 1.36%); type: functional; set-up: scale not given: the % may be the effect or the level left
CCRF-CEM [27] = assay: Induction of cell cycle arrest in human CCRF-CEM cells assessed as accumulation at G2/M phase at 5 times IC50 concentration after 24 hrs by propidium iodide-staining based flow cytometry (reference value: 19.22%); type: functional
[28] = Metabolic stability in human liver microsomes assessed as compound remaining at 5 umol/L after 60 mins relative to control; type: ADME, Microsome; conditions: read-out: Stability; method in brief: as §1
Hepatitis C virus [29] = assay: Antiviral activity against Hepatitis C virus genotype 2a infected in human Huh-luc replicon cells after 3 days by luciferase assay; type: functional, organism-based, Hepacivirus hominis; conditions: subtype 2a, 72 h
HeLa S3 = assay: Antiproliferative activity against human HeLaS3 cells after 72 hrs by XTT assay; type: functional, cell-based; conditions: HeLa S3, 72 h

In the case of `Cc1ncnc2c1c1occc1n2[C@@H]1O[C@H](CO)[C@@H](O)[C@H]1O`, the pIC50 (HCT-116) was 6.35, the pIC50 (MRC5) was < 4.30 and the Activity (CCRF-CEM [1]) was 16.12%. The Activity (CCRF-CEM [2]) was 20.53%, the pIC50 (HL-60) was 5.92 and the pIC50 (U2OS) was 6.24. It also gave a pIC50 (K562) of 6.39, an Activity (CCRF-CEM [3]) of 39.31% and a remaining at 0.25 h [4] of 99%. For the same compound, the Activity (CCRF-CEM [5]) was 59.66%, the pIC50 (HepG2) was 5.67 and the remaining at 0.25 h, 5 µM [6] was 100%. The pIC50 [7] was < 4.30, the Activity (CCRF-CEM [8]) was 0.99% and the CC50 at 72 h [9] was > 44400 nM. It also gave a remaining at 2 h [10] of 96%, a remaining at 0.5 h, 3.3 µM [11] of 99% and a remaining at 1 h, 3.3 µM [12] of 98%. It also gave a pIC50 [13] of 5.16, a pIC50 (A549) of 5.50 and an Activity (CCRF-CEM [14]) of 21.63%. For the same compound, the pIC50 (Adenosine kinase) was < 5.00, the Activity (Human alphaherpesvirus 1) was “inactive” and the Activity (Human orthopneumovirus) was “inactive”. The Activity (CCRF-CEM [15]) was 36.83%, the remaining at 2 h, 3.3 µM [16] was 96% and the remaining at 0.5 h [17] was 99%. The Activity (Coxsackievirus B3) was “inactive”, the Activity (CCRF-CEM [18]) was 44.57% and the Activity (CCRF-CEM [19]) was 0.61%. For the same compound, the remaining at 1 h [20] was 99%, the Activity (dengue virus type 2) was “inactive” and the pIC50 (CCRF-CEM [21]) was 6.62. For the same compound, the pIC50 (BJ) was 5.11, the “log(permeability)” value [22] was -6.88 and the pEC50 (Hepatitis C virus [23]) was 6.55. It also gave a fraction unbound [24] of 0.41, an Activity (CCRF-CEM [25]) of 38.11% and an Activity (CCRF-CEM [26]) of 1.09%. It also gave an Activity (CCRF-CEM [27]) of 13.52%, a remaining at 1 h, 5 µM [28] of 98% and a pEC50 (Hepatitis C virus [29]) of 6.62. The pIC50 (HeLa S3) was 5.66.

With `CSc1ncnc2c1c1occc1n2[C@@H]1O[C@H](CO)[C@@H](O)[C@H]1O` the pIC50 (HCT-116) was 6.66, the pIC50 (MRC5) was 5.03 and the Activity (CCRF-CEM [1]) was 17.31%. For the same compound, the Activity (CCRF-CEM [2]) was 14.06%, the pIC50 (HL-60) was 6.54 and the pIC50 (U2OS) was 6.47. For the same compound, the pIC50 (K562) was 6.57, the Activity (CCRF-CEM [3]) was 38.26% and the remaining at 0.25 h [4] was 99%. For the same compound, the Activity (CCRF-CEM [5]) was 53.55%, the pIC50 (HepG2) was 5.70 and the remaining at 0.25 h, 5 µM [6] was 100%. The pIC50 [7] was 5.25, the Activity (CCRF-CEM [8]) was 0.9% and the CC50 at 72 h [9] was > 44400 nM. It also gave a remaining at 2 h [10] of 96%, a remaining at 0.5 h, 3.3 µM [11] of 99% and a remaining at 1 h, 3.3 µM [12] of 98%. For the same compound, the pIC50 [13] was 5.57, the pIC50 (A549) was 5.31 and the Activity (CCRF-CEM [14]) was 0.39%. For the same compound, the pIC50 (Adenosine kinase) was < 5.00, the Activity (Human alphaherpesvirus 1) was “inactive” and the Activity (Human orthopneumovirus) was “inactive”. It also gave an Activity (CCRF-CEM [15]) of 33.16%, a remaining at 2 h, 3.3 µM [16] of 96% and a remaining at 0.5 h [17] of 99%. The Activity (Coxsackievirus B3) was “inactive”, the Activity (CCRF-CEM [18]) was 44.43% and the Activity (CCRF-CEM [19]) was 6.55%. The remaining at 1 h [20] was 99%, the Activity (dengue virus type 2) was “inactive” and the pIC50 (CCRF-CEM [21]) was 6.85. For the same compound, the pIC50 (BJ) was 6.31, the “log(permeability)” value [22] was -5.99 and the pEC50 (Hepatitis C virus [23]) was 6.55. For the same compound, the fraction unbound [24] was 0.16, the Activity (CCRF-CEM [25]) was 39.68% and the Activity (CCRF-CEM [26]) was 1.26%. For the same compound, the Activity (CCRF-CEM [27]) was 13.3%, the remaining at 1 h, 5 µM [28] was 98% and the pEC50 (Hepatitis C virus [29]) was 6.62. It also gave a pIC50 (HeLa S3) of 5.53.
